Results on 5 compounds are retold here after ChEMBL document CHEMBL1123513, “Role of the C-terminal carboxylate in angiotensin II activity: alcohol, ketone, and ester analogues of angiotensin II” (1986).

Square brackets hold non-standard residues; d marks the D form. Peptide text beside a SMILES is read from it. * marks the point of attachment. αMeF = C[C@](N)(Cc1ccccc1)C(=O)O; Phe(ol) = N[C@H](CO)Cc1ccccc1; X1 = CC(=O)[C@H](Cc1ccccc1)N*

Assay [1] is filed under the species Rattus norvegicus. As to the kind of experiment: Compound was tested for oxytocic response in rat. Format: functional.
The species named for assay [2] is Rattus norvegicus. As to the kind of experiment: Compound was tested for pressor response in rat. Format: functional. The method, boiled down:
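Urethane-anesthetized male Zivic-Miller rats; blood pressure recorded from the cannulated left femoral artery via a linear core transducer. Peptides were injected into the cannulated right jugular vein with an automatic dispensing syringe. An AII dose-response curve was run before and after each analogue, so each animal served as its own control. Dose-response data are given as mean ± SEM, with the number of animals stated.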

For the compound `CC(=O)N[C@@H](CC(N)=O)C(=O)N[C@@H](CCCN=C(N)N)C(=O)N[C@H](C(=O)N[C@@H](Cc1ccc(O)cc1)C(=O)N[C@H](C(=O)N[C@@H](Cc1c[nH]cn1)C(=O)N1CCC[C@H]1C(=O)N[C@@H](Cc1ccccc1)C(C)=O)C(C)C)C(C)C` (Ac-NRVYVHP-X1), the results for the Activity in assay [1] and in assay [2] were 0.4% and 0.03%, respectively.
The like results for `COC(=O)[C@H](Cc1ccccc1)NC(=O)[C@@H]1CCCN1C(=O)[C@H](Cc1c[nH]cn1)NC(=O)[C@@H](NC(=O)[C@H](Cc1ccc(O)cc1)NC(=O)[C@@H](NC(=O)[C@H](CCCN=C(N)N)NC(=O)[C@H](CC(N)=O)NC(C)=O)C(C)C)C(C)C` (Ac-NRVYVHPF-OMe) were, in that order, 20% and 13%.
The like results for `CC(=O)N[C@@H](CC(N)=O)C(=O)N[C@@H](CCCN=C(N)N)C(=O)N[C@H](C(=O)N[C@@H](Cc1ccc(O)cc1)C(=O)N[C@H](C(=O)N[C@@H](Cc1c[nH]cn1)C(=O)N1CCC[C@H]1C(=O)N[C@H](CO)Cc1ccccc1)C(C)C)C(C)C` (Ac-NRVYVHP[Phe(ol)]) were, in that order, 0.09% and 0.001%.
For `COC(=O)[C@](C)(Cc1ccccc1)NC(=O)[C@@H]1CCCN1C(=O)[C@H](Cc1c[nH]cn1)NC(=O)[C@@H](NC(=O)[C@H](Cc1ccc(O)cc1)NC(=O)[C@@H](NC(=O)[C@H](CCCN=C(N)N)NC(=O)[C@H](CC(N)=O)NC(C)=O)C(C)C)C(C)C` (Ac-NRVYVHP[αMeF]-OMe) the same measures were 0.002% and 0.001%.
As to H-NRVYVHPF-OH [ANGIOTENSIN AMIDE], the Activity in assay [1] and in assay [2] was 100% each time.
